Statin myotox sup = suppressors of simvastatin-induced myotoxicity in C2C12 myotubes; ATP luminescence, 48 h; scaled: DMSO 0, geranylgeraniol control 100; rescue of ATP level, % at 7.49 µM; actives 0.78% (n = 330,000); AID 602340;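 active means mean ATP rescue above about 67%, or every replicate alone reaching that limit, limit read from the data, passing the limit was not always enough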;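 further: myotubes were challenged with 10 µM simvastatin during compound exposure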
F508del corr = correctors of CFTR F508del function in bronchial epithelial cells. actives 0.36% (n = 350,000). activity (quench increase), % at 7.58 µM. AID 720511. CFBE cells, YFP halide quenching; stimulated with forskolin plus potentiator P3; % fluorescence drop versus neutral controls;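 active means mean added fluorescence quench of at least 8% versus neutral control, with both replicates also reaching 8%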;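 further: cells transiently co-express mutant CFTR-F508del with the halide-sensitive YFP; corrector assay measuring rescue of mutant channel to the surface after 24 h compound exposure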
ERp5 inh = blocks human ERp5 reductase activity on insulin. ERp5 insulin aggregation, absorbance 650 nm, 90 min. inhibition, % at 9.99 µM. actives 0.05% (n = 350,000). AID 651711;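 active means mean replicate inhibition above about 25%, with every replicate also reaching it, limit read from the data, passing the limit was not always enough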
DENV2 CPE = DENV2-induced cell death inhibition. CPE inhibition, % at 9.99 µM. actives 1.7% (n = 350,000). DENV2-infected cells, cytopathic effect rescue, plate reader. AID 651640; in the data active means CPE inhibition above about 20%, passing the limit was not always enough; tested in BHK-21 cells;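 further: 0% = median of neutral control wells and 100% = median of positive control wells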
PDI inh = PDI (human) enzyme inhibition; PDI insulin aggregation turbidity, A650, 90 min; inhibition, % at 10 µM; actives 0.052% (n = 350,000); AID 588391;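 active means mean inhibition across replicates of 30% or more, whatever share of single replicates reach that level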
Target sequence (P07237 whole entry, looked up): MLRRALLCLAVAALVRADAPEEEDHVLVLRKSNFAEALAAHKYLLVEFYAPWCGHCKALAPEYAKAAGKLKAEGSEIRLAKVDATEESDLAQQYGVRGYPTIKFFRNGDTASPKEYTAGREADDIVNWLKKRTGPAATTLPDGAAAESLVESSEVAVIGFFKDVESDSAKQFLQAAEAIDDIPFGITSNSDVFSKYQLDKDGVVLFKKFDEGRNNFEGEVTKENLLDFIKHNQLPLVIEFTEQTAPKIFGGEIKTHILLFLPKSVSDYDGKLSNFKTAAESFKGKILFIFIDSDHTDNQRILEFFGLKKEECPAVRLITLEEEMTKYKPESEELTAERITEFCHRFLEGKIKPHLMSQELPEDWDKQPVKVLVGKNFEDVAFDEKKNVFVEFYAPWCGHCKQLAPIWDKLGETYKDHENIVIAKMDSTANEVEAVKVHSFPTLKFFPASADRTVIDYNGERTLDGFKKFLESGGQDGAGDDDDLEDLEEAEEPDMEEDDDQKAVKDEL
Cneo AK release = Cryptococcus neoformans lysis via adenylate kinase release; lysis activity, % at 15 µM; C. neoformans lysis, adenylate kinase release luminescence, 4 h; normalised: neutral wells 0, clomiphene wells 100; actives 0.2% (n = 360,000);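 active means mean lysis activity across replicates of at least 80%, whatever share of replicates individually reach that level; inactive means mean lysis activity below 80%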
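Material: C. neoformans cells | Amount: Yeast cell density of 5 × 10^6 cells/mL | Medium: Fresh YPD growth medium | Dosing: Single dose | Times: Static 4 h at 37 °C with compound, 1 h detection | Detection: AK luminescence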
An asterisk follows results filed as active; u = inconclusive; x = no result given; ! = a repeat was not active. Hits are enriched below; roughly 2.3% of the tested compounds scored in any of these assays.

SMILES | Statin myotox sup | F508del corr | ERp5 inh | DENV2 CPE | PDI inh | Cneo AK release
CC(OC(=O)c1ccc(C(C)(C)C)cc1)C(=O)NC1CCCCC1C (stereo not drawn) | -24 | 3 | 2 | -6 | -9 | 0
Cc1ccc(N2CCN(/N=C/c3sccc3C)CC2)cc1 | 140* | x | x | x | -5 | 3
N#CCCN(C(=O)COC(=O)c1cc(=O)c2ccccc2o1)c1ccccc1 | -2 | 13* | -1 | 14 | -4 | 0
C[C@H]1CN([C@@H](C)CO)C(=O)CCCn2cc(nn2)CO[C@@H]1CN(C)Cc1cccc(C(=O)O)c1 | -22 | -4 | -4 | 24* | x | 1
COc1cccc(-c2ccc([C@H]3[C@H](CO)N4CCCCN(C(=O)c5ccc(F)cc5)C[C@@H]34)cc2)c1 | 47 | 0 | -4 | 37* | x | -2
C[C@@H]1CCCCO[C@@H](CN(C)Cc2ccc(C(F)(F)F)cc2)[C@H](C)CN([C@@H](C)CO)C(=O)c2cc(NS(=O)(=O)c3cccs3)ccc2O1 | 72* | 0 | 1 | u | x | 0
OC[C@H]1Nc2ccc(-c3cccc(F)c3)cc2[C@H]2[C@@H]1CCN2Cc1ccc(F)cc1 | 9 | -1 | 1 | -18 | x | 67
C[C@@H]1CN([C@H](C)CO)C(=O)c2cc(-c3ccc(C#N)cc3)cnc2O[C@@H]1CN(C)C(=O)Nc1ccc(F)cc1 | 0 | 1 | -3 | 5 | x | 83*
CCC(=O)Nc1ccc2c(c1)C(=O)N(C)[C@@H]1CC[C@@H](CC(=O)N3CCCCC3)O[C@@H]1CO2 | 12 | 1 | 13 | 3 | x | -2
CNS(=O)(=O)c1cccc(C(=O)OCC(=O)Nc2ccc(Cl)cn2)c1 | -56 | -1 | 2 | 2 | -1 | 12
C[C@H](CO)N1C[C@H](C)[C@H](CN(C)S(=O)(=O)c2ccc(F)cc2)Oc2c(NS(=O)(=O)c3cn(C)cn3)cccc2C1=O | -12 | 4 | -4 | -6 | x | -4
CC(=O)N1CC[C@@H]2[C@@H](CO)Nc3ccc(C#Cc4ccccc4F)cc3[C@@H]21 | -16 | -2 | 13 | 20 | x | 11
COc1ccc(/C=N/Nc2cc(C)nc(N)n2)cc1 | x | x | x | x | 6 | 0
CCSc1nnc([C@H](Cc2c[nH]c3ccccc23)NC(=O)OC(C)(C)C)o1 | x | x | x | x | 49* | -2
O=C(C1CC1)N1C[C@H]2[C@@H](c3ccccc31)[C@H](CO)N2C(=O)Cc1ccccn1 | -11 | -3 | 2 | 63* | x | -1
CC(C)CC#Cc1ccc([C@@H]2[C@@H](CO)N3C(=O)CN(C(=O)Nc4ccc(F)cc4)C[C@@H]23)cc1 | x | 2 | -3 | 2 | x | x
CCCNC(=O)N1[C@H](CO)[C@@H]2c3ccccc3N(C(=O)Nc3ccc(F)cc3)C[C@@H]21 | 9 | -1 | 1 | -12 | x | -1
O=C(N[C@@H]1CC[C@H](CCNS(=O)(=O)c2ccc(F)cc2)O[C@@H]1CO)C1CCOCC1 | 0 | 1 | -5 | u | x | -5
COc1ccccc1CN(C)C[C@@H]1OCc2cn(nn2)CCCC(=O)N([C@@H](C)CO)C[C@H]1C | -1 | 1 | x | x | x | x
Cc1ccc(-n2ncc3c2CCCC3NC(=O)c2ccoc2)cc1C (stereo not drawn) | 6 | 1 | -2 | -3 | -4 | -3
C[C@H]1CN([C@@H](C)CO)C(=O)c2c(c3ccccc3n2C)-c2ccccc2CO[C@H]1CN(C)C(=O)Nc1cccc(Cl)c1Cl | x | 0 | 3 | 2 | x | x
COc1ccc(S(=O)(=O)Nc2ccc3c(c2)C(=O)N([C@@H](C)CO)C[C@@H](C)[C@@H](CN(C)Cc2ccc(C(=O)O)cc2)OCCCC[C@H](C)O3)cc1 | x | 1 | -6 | 26* | x | 49
O=C(/C=C/[C@H]1O[C@@H](n2ccc(=O)[nH]c2=O)[C@H](O)[C@@H]1O)NCCc1cccs1 | 4 | -2 | 2 | 7 | x | 1
Cc1cc(C)c(C(=O)NC2CCCc3c2cnn3-c2ccc(C)c(C)c2)c(=O)[nH]1 (stereo not drawn) | -1 | 2 | 1 | 106* | -7 | -3
C[C@H]1CN([C@@H](C)CO)C(=O)c2cccc(NC(=O)C3CC3)c2O[C@H]1CN(C)C(=O)Nc1ccc(C(F)(F)F)cc1 | -61 | 2 | 0 | 0 | x | 43
SMILES | Statin myotox sup | F508del corr | ERp5 inh | DENV2 CPE | PDI inh | Cneo AK release
C[C@H](CO)N1C[C@H](C)[C@@H](CN(C)C(=O)C2CCCCC2)Oc2cc(-c3ccc(F)cc3)ccc2S1(=O)=O | -9 | -2 | -3 | 11 | x | 0
O=S(=O)(c1cccc(F)c1)N1CC[C@@H]2[C@H]1c1cc(C#Cc3cccc(F)c3)ccc1N[C@@H]2CO | 27 | 3 | x | 7 | x | -1
CC(C)C1Cc2ccccc2-c2[nH]c(=S)[nH]c(=O)c21 (stereo not drawn) | x | 1 | 6 | 72* | -1 | -1
COc1ccccc1C(=O)Nc1onc(C)c1C#N | x | 18* | -3 | -1 | 10 | x
CC(C)Sc1nc2c(c(=O)[nH]c(=O)n2C)n1Cc1ccc(Cl)cc1 | 149* | x | x | x | 4 | 0
CO[C@H]1CN(C)C(=O)c2ccc(NC(=O)Nc3cccc(F)c3)cc2OC[C@H](C)N(C(=O)Nc2c(C)noc2C)C[C@H]1C | -2 | -1 | 0 | 6 | x | -3
CCOC(=O)C1=C(COC(=O)Cc2ccccc2)NC(=O)NC1C (stereo not drawn) | -3 | 0 | 6 | 1 | -4 | 0
C[C@@H]1CN([C@@H](C)CO)C(=O)c2cccc(NC(=O)c3nc4ccccc4s3)c2O[C@H]1CN(C)S(C)(=O)=O | x | -2 | -3 | -7 | x | -4
CN1C(=O)c2cc(NS(=O)(=O)c3cccc(F)c3)ccc2OC[C@H]2O[C@@H](CC(=O)O)CC[C@@H]21 | -15 | -1 | -10 | 71* | x | -2
COc1ccc(/C=C/C(=O)NC(=S)NNC(=O)Cc2cccs2)cc1 | x | x | x | x | -3 | x
CC(C)(C)[C@H]1C=C(C(=O)N2CCOCC2)O[C@@H](OCc2ccc(CO)cc2)C1 | 1 | 2 | 2 | 36*! | -5 | 0
O=C(Nc1ccc(F)cc1)N[C@@H]1CC[C@@H](CCNC(=O)c2cc(Cl)cc(Cl)c2)O[C@@H]1CO | -1 | 0 | -4 | 1 | x | 3
CCOc1cc(/C=C2\C(=O)N(c3ccc(C(N)=O)cc3)N=C2C)ccc1OC(=O)c1cccs1 | 103* | x | x | x | -18 | -4
